In ChEMBL document CHEMBL1145465, “PhoU is a persistence switch involved in persister formation and tolerance to multiple antibiotics and stresses in Escherichia coli” (2007):
Values after ≈ are worked out from the molar mass of the structure shown. Active and inactive are the calls of the source. The rule behind the calls is not given here.

Experiments:
[1] = tested on: Escherichia coli; test: Antibacterial activity against Escherichia coli K12 PhoU wild type W3110 assessed as cell count in stationary phase at 2 mg/ml after 6 days
[2] = tested on: Escherichia coli; test: Antibacterial activity against Escherichia coli K12 containing PhoU mutant assessed as bacterial killing stationary phase at 2 mg/ml after 6 days
[3] = tested on: Escherichia coli; test: Antibacterial activity against Escherichia coli K12 containing PhoU mutant assessed as bacterial killing log phase at 3 ug/ml after 6 days; format: functional
[4] = tested on: Escherichia coli; test: Antibacterial activity against Escherichia coli K12 PhoU wild type W3110 assessed as cell count in log phase at […] after 6 days; format: functional, organism-based
[5] = tested on: Escherichia coli; test: Antibacterial activity against Escherichia coli K12 mutant JHU313 at 25 ug/ml after 48 hrs by disc diffusion method; format: functional
Outline: (§1)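 Kirby-Bauer disc assay: log-phase LB culture was spread on LB agar for confluent growth. 7-mm nitrocellulose discs were soaked in antibiotic at the listed concentration and placed on the agar. After 48 h at 37°C, the diameter of the inhibition zone was measured in mm.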

[6] = tested on: Escherichia coli; test: Antibacterial activity against Escherichia coli K12 PhoU wild type W3110 at 50 ug/ml after 48 hrs by disc diffusion method; format: functional
Outline: (§2)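 Kirby-Bauer disc assay. Log-phase LB broth culture (10⁸ bacteria) was spread on LB agar for confluent growth. 7 mm nitrocellulose discs soaked in antibiotic solution at the listed concentration were placed on the agar. Inhibition zone diameter (mm) was measured after 48 h at 37°C.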

[7] = tested on: Escherichia coli; test: Antibacterial activity against Escherichia coli K12 mutant JHU313 containing plasmid PhoU at 12.5 ug/ml after 48 hrs by disc diffusion method; format: functional
Outline: as §1

[8] = tested on: Escherichia coli; test: Antibacterial activity against Escherichia coli K12 mutant JHU313 at 50 ug/ml after 48 hrs by disc diffusion method; format: functional
Outline: as §1

[9] = tested on: Escherichia coli; test: Antibacterial activity against Escherichia coli K12 mutant JHU313 containing plasmid vector at 25 ug/ml after 48 hrs by disc diffusion method; format: functional
Outline: (§3)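 Kirby-Bauer paper-disc assay: log-phase E. coli (10⁸ bacteria) grown in LB broth, spread on LB agar for confluent growth; 7 mm nitrocellulose discs soaked with antibiotic solution at the listed concentration (μg/ml) placed on surface; incubated 37°C for 48 h; diameter of growth-inhibition zone measured in mm. Strain is the phoU transposon mutant transformed by electroporation with empty vector control.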

[10] = tested on: Escherichia coli; test: Antibacterial activity against Escherichia coli K12 mutant JHU313 containing plasmid PhoU at 50 ug/ml after 48 hrs by disc diffusion method; format: functional
Outline: as §1

[11] = tested on: Escherichia coli; test: Antibacterial activity against Escherichia coli K12 mutant JHU313 containing plasmid vector at 12.5 ug/ml after 48 hrs by disc diffusion method; format: functional
Outline: as §1

[12] = tested on: Escherichia coli; test: Antibacterial activity against Escherichia coli K12 PhoU wild type W3110 at 25 ug/ml after 48 hrs by disc diffusion method; format: functional
Outline: as §2

[13] = tested on: Escherichia coli; test: Antibacterial activity against Escherichia coli K12 mutant JHU313 at 12.5 ug/ml after 48 hrs by disc diffusion method; format: functional
Outline: as §1

[14] = tested on: Escherichia coli; test: Antibacterial activity against Escherichia coli K12 mutant JHU313 containing plasmid PhoU at 25 ug/ml after 48 hrs by disc diffusion method; format: functional
Outline: as §1

[15] = tested on: Escherichia coli; test: Antibacterial activity against Escherichia coli K12 PhoU wild type W3110 at 12.5 ug/ml after 48 hrs by disc diffusion method; format: functional
Outline: as §2

[16] = tested on: Escherichia coli; test: Antibacterial activity against Escherichia coli K12 mutant JHU313 containing plasmid vector at 50 ug/ml after 48 hrs by disc diffusion method; format: functional
Outline: as §3

[17] = tested on: Escherichia coli
[18] = tested on: Escherichia coli; test: Antibacterial activity against Escherichia coli K12 PhoU wild type W3110 at 2 ug/ml after 48 hrs by disc diffusion method; format: functional
Outline: (§4)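 Kirby-Bauer disc assay. Log-phase LB culture (10⁸ bacteria) was spread for confluent growth on LB agar. 7 mm nitrocellulose discs soaked in antibiotic at the listed concentrations were laid on the agar. Inhibition zone diameter (mm) was measured after 48 h at 37°C.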

[19] = tested on: Escherichia coli; test: Antibacterial activity against Escherichia coli K12 mutant JHU313 containing plasmid PhoU at 2 ug/ml after 48 hrs by disc diffusion method; format: functional
Outline: as §1

[20] = tested on: Escherichia coli; test: Antibacterial activity against Escherichia coli K12 mutant JHU313 containing plasmid PhoU after 16 hrs by serial dilution method; format: functional; conditions: K12, 16 h
Outline: (§5)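 Twofold serial antibiotic dilutions in LB broth were seeded with 10⁶–10⁷ bacteria/ml from log-phase culture and incubated 16 h at 37°C. MIC was taken as the lowest concentration with no visible growth. MBC was taken as the concentration giving a 100-fold CFU drop from the inoculum.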

[21] = tested on: Escherichia coli; test: Antibacterial activity against Escherichia coli K12 mutant JHU313 at 0.5 ug/ml after 48 hrs by disc diffusion method; format: functional
Outline: as §1

[22] = tested on: Escherichia coli; test: Antibacterial activity against Escherichia coli K12 mutant JHU313 containing plasmid vector at 0.5 ug/ml after 48 hrs by disc diffusion method; format: functional
Outline: as §1

[23] = tested on: Escherichia coli; test: Antibacterial activity against Escherichia coli K12 mutant JHU313 containing plasmid PhoU at 0.5 ug/ml after 48 hrs by disc diffusion method; format: functional
Outline: as §1

[24] = tested on: Escherichia coli; test: Antibacterial activity against Escherichia coli K12 mutant JHU313 at 2 ug/ml after 48 hrs by disc diffusion method; format: functional
Outline: as §1

[25] = tested on: Escherichia coli; test: Antibacterial activity against Escherichia coli K12 PhoU wild type W3110 at 1 ug/ml after 48 hrs by disc diffusion method
[26] = tested on: Escherichia coli; remark: listed apart in the source
[27] = tested on: Escherichia coli; test: Antibacterial activity against Escherichia coli K12 mutant JHU313 after 16 hrs by serial dilution method; format: functional; conditions: K12, 16 h
Outline: as §5

[28] = tested on: Escherichia coli; remark: listed apart in the source
[29] = tested on: Escherichia coli; test: Antibacterial activity against Escherichia coli K12 mutant JHU313 containing plasmid vector at 2 ug/ml after 48 hrs by disc diffusion method; format: functional
Outline: as §1

[30] = tested on: Escherichia coli; test: Antibacterial activity against Escherichia coli K12 PhoU wild type W3110 at 0.5 ug/ml after 48 hrs by disc diffusion method; format: functional
Outline: as §4

[31] = tested on: Escherichia coli; test: Antibacterial activity against Escherichia coli K12 PhoU wild type W3110 after 16 hrs by serial dilution method; format: functional; conditions: K12, 16 h
Outline: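 Serial twofold antibiotic dilutions in LB broth; log-phase inoculum 10⁶ to 10⁷ bacteria/ml; 16 h at 37°C. MIC was the lowest concentration with no visible growth. MBC was the concentration giving a 100-fold CFU drop below the seeded inoculum.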

[32] = tested on: Escherichia coli; test: Antibacterial activity against Escherichia coli K12 mutant JHU313 containing plasmid vector after 16 hrs by serial dilution method; format: functional; conditions: K12, 16 h
Outline: as §5

For `NC(=O)c1cnccn1` [PYRAZINAMIDE], the CFU [1] was 6.7 10^6/ml, the Activity [2] was “Active” and the CFU [3] was 1 10^6/ml. The Activity [4] was “Active”.

In the case of `CN(C)[C@@H]1C(O)=C(C(N)=O)C(=O)[C@@]2(O)C(O)=C3C(=O)c4c(O)cccc4[C@@](C)(O)[C@H]3C[C@@H]12` [TETRACYCLINE], the inhibition zone (IZ) [5] is reported as 32 mm, the inhibition zone (IZ) [6] is reported as 23 mm and the inhibition zone (IZ) [7] is reported as 30 mm. For the same compound, the inhibition zone (IZ) [8] was 32 mm, the inhibition zone (IZ) [9] was 34 mm and the inhibition zone (IZ) [10] was 32 mm. For the same compound, the inhibition zone (IZ) [11] was 34 mm, the inhibition zone (IZ) [12] was 23 mm and the inhibition zone (IZ) [13] was 26 mm. For the same compound, the inhibition zone (IZ) [14] was 32 mm, the inhibition zone (IZ) [15] was 22 mm and the inhibition zone (IZ) [16] was 34 mm.

With `COc1cc(Cc2cnc(N)nc2N)cc(OC)c1OC` [TRIMETHOPRIM] the IZ [17] was 38 mm, the inhibition zone (IZ) [18] was 30 mm and the inhibition zone (IZ) [19] was 36 mm. It also gave an MBC [20] of 4 µg/mL (≈ 13.8 µM), an MIC [20] of 2 µg/mL (≈ 6.89 µM) and an inhibition zone (IZ) [21] of 31 mm. For the same compound, the inhibition zone (IZ) [22] was 36 mm, the inhibition zone (IZ) [23] was 32 mm and the inhibition zone (IZ) [24] was 42 mm. For the same compound, the IZ [25] was 26 mm, the IZ [26] was 33 mm and the MBC [27] was 1 µg/mL (≈ 3.44 µM). It also gave an MIC [27] of 0.25 µg/mL (≈ 0.861 µM), an IZ [28] of 40 mm and an inhibition zone (IZ) [29] of 44 mm. The inhibition zone (IZ) [30] was 24 mm, the MBC [31] was 8 µg/mL (≈ 27.6 µM) and the MIC [31] was 2 µg/mL (≈ 6.89 µM). It also gave an MBC [32] of 1 µg/mL (≈ 3.44 µM) and an MIC [32] of 0.5 µg/mL (≈ 1.72 µM).
